{"source": "ChEMBL document CHEMBL1122931", "about": "“Uridine 5'-diphosphate glucose analogues. Inhibitors of protein glycosylation that show antiviral activity” (J Med Chem, 1985)", "key": {"[1]": {"assay": "(§1) Concentration that induces 50% cell toxicity was determined using monolayers of uninfected HeLa cells", "assay_type": "cell-based", "details": "human, monolayers of uninfected HeLa cells; read-out: Tox50", "method_in_brief": "(§2)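 Uninfected HeLa monolayers, grown in DMEM with 10% newborn calf serum, were exposed to several concentrations of compound. They were incubated for 48 h at 37 °C, as in the parallel HSV-1 cytopathic-effect assay. Toxicity was judged by phase-contrast microscopy.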"}, "[2]": {"system": "Human alphaherpesvirus 1", "assay": "Concentration that protects by 50% the cytopathic effect induced by herpes simplex virus - 1.", "assay_type": "functional", "method_in_brief": "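HeLa monolayers (DMEM + 10% newborn calf serum) infected with HSV-1 strain KOS (Vero-grown and titrated) at moi 0.5 pfu/cell in presence of several compound concentrations; 48 h at 37 °C, then cytopathic effect scored by phase-contrast microscopy. Toxicity judged microscopically in uninfected cells.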"}, "[3]": {"system": "HeLa", "assay": "as §1", "assay_type": "cell-based", "details": "human, hela; read-out: Tox50", "method_in_brief": "as §2"}}}
{"smiles": "O=c1[nH]c(=O)n([C@H]2C[C@H](O)[C@@H](CO)O2)cc1/C=C/Br", "note": "[BRIVUDINE]", "values": [{"measurement": "CC50", "setting": "[1]", "result": 400, "unit": "µM"}, {"measurement": "CPE50", "setting": "[2]", "result": 1, "unit": "µM"}]}
{"smiles": "CC1(C)O[C@@H]2[C@H](O1)[C@@H](COS(=O)(=O)NC(=O)O[C@H]1O[C@H](COCc3ccccc3)[C@@H](OCc3ccccc3)[C@H](OCc3ccccc3)[C@H]1OCc1ccccc1)O[C@H]2n1ccc(=O)[nH]c1=O", "values": [{"measurement": "CC50", "setting": "[1]", "result": 230, "unit": "µM"}, {"measurement": "CPE50", "setting": "[2]", "result": 85, "unit": "µM"}]}
{"smiles": "O=C(NS(=O)(=O)OC[C@H]1OC(n2ccc(=O)[nH]c2=O)[C@H](O)[C@@H]1O)O[C@H]1O[C@H](COCc2ccccc2)[C@@H](OCc2ccccc2)[C@H](OCc2ccccc2)[C@H]1OCc1ccccc1", "note": "(some centres undefined)", "values": [{"measurement": "CC50", "setting": "[1]", "result": 360, "unit": "µM"}, {"measurement": "CPE50", "setting": "[2]", "result": 90, "unit": "µM"}]}
{"smiles": "CC(=O)N[C@H]1[C@@H](O[C@@H]2O[C@H](CC(O)[C@H]3O[C@@H](n4ccc(=O)[nH]c4=O)[C@H](O)[C@@H]3O)[C@H](O)[C@H](O)[C@H]2NC(=O)/C=C/CC(C)C)O[C@H](CO)[C@@H](N)[C@@H]1O", "note": "(some centres undefined) [TUNICAMYCIN]", "values": [{"measurement": "CC50", "setting": "[3]", "result": 1, "unit": "µM"}]}
{"smiles": "CC(=O)N[C@H]1[C@@H](OC(=O)NS(=O)(=O)OC[C@H]2OC(n3ccc(=O)[nH]c3=O)[C@H](O)[C@@H]2O)O[C@H](COC(C)=O)[C@@H](OC(C)=O)[C@@H]1OC(C)=O", "note": "(some centres undefined)", "values": [{"measurement": "CC50", "setting": "[1]", "result": "> 575", "unit": "µM"}, {"measurement": "CPE50", "setting": "[2]", "result": ">575", "unit": "µM"}]}
{"smiles": "Nc1nc2c(ncn2COCCO)c(=O)[nH]1", "note": "[ACYCLOVIR]", "values": [{"measurement": "CC50", "setting": "[1]", "result": 10000, "unit": "µM"}, {"measurement": "CPE50", "setting": "[2]", "result": 60, "unit": "µM"}]}
{"smiles": "CC1(C)O[C@@H]2[C@H](O1)[C@@H](COC(N)=O)O[C@H]2n1ccc(=O)[nH]c1=O", "values": [{"measurement": "CC50", "setting": "[1]", "result": "> 660", "unit": "µM"}, {"measurement": "CPE50", "setting": "[2]", "result": ">660", "unit": "µM"}]}
{"smiles": "NC(=O)O[C@H]1O[C@H](COCc2ccccc2)[C@@H](OCc2ccccc2)[C@H](OCc2ccccc2)[C@H]1OCc1ccccc1", "values": [{"measurement": "CC50", "setting": "[1]", "result": "> 350", "unit": "µM"}, {"measurement": "CPE50", "setting": "[2]", "result": ">350", "unit": "µM"}]}
{"smiles": "NC12CC3CC(CC(C3)C1)C2", "note": "[AMANTADINE]", "values": [{"measurement": "CC50", "setting": "[1]", "result": 500, "unit": "µM"}, {"measurement": "CPE50", "setting": "[2]", "result": 200, "unit": "µM"}]}
{"smiles": "CC1(C)O[C@@H]2[C@H](O1)[C@@H](COS(N)(=O)=O)O[C@H]2n1ccc(=O)[nH]c1=O", "values": [{"measurement": "CC50", "setting": "[1]", "result": 740, "unit": "µM"}, {"measurement": "CPE50", "setting": "[2]", "result": 740, "unit": "µM"}]}
